Measured values from the array DNA melting data of Ke et al. (doi:10.1101/2024.01.08.574731).

How the values were obtained:
[1] = melting temperature; fluorescence melt of hairpins on a sequencing array, two-state fit, raised by 9.35 °C to match UV melts; conditions: sodium 0.088 M
Procedure, shortened: (§1)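 Melting temperature and folding enthalpy were obtained by bootstrapped two-state fitting. Fits used Cy3 fluorescence of library hairpins with annealed Cy3 and quencher oligos on a sequenced MiSeq flow cell, imaged in 50 mM Na-HEPES pH 8.0, 25 mM NaCl in 2.5 °C steps up to 60 °C and normalised to pre-quench Cy3 and control constructs. Four replicates were combined by inverse-variance weighting, and fitted temperatures were raised by 9.35 °C to match UV melts.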

[2] = folding enthalpy; higher = less favourable; fluorescence melt of hairpins on a sequencing array, two-state fit; conditions: sodium 0.088 M
Procedure, shortened: as §1

| Sequence | Tm [1] | folding enthalpy [2] |
| --- | --- | --- |
| GACAACGAAAGTTCTGTC ((((((....)))..))) | 27 °C | -14.7 kcal/mol |
| GTATTCGAAAGAAGTAC ((((((....))).))) | 24.9 °C | -8.84 kcal/mol |
| GGCGCTGGAAACAGTGCC (((.(((....))).))) | 62.6 °C | -49.2 kcal/mol |
| GACCTCCGAAAGGACGTC (((.(((....))).))) | 42 °C | -27.3 kcal/mol |
| GATGCCACGAAAGTGATC (((..(((....)))))) | 20.2 °C | -9.92 kcal/mol |
| GGGTGCGAAAGCACACCC ((((((....)))..))) | 58.3 °C | -10.4 kcal/mol |
| GGGAACCCGAAAGGGCCC (((..(((....)))))) | 45.9 °C | -15.4 kcal/mol |
| GAAAGCGAAAGCTTGTTC ((((((....)))..))) | 36.8 °C | -12.5 kcal/mol |
| GACACCGAAAGGTCGGTC ((((((....)))..))) | 35 °C | -16.7 kcal/mol |
| GATCGGAAATCCGATC ((((((....)))))) | 54.5 °C | -44.8 kcal/mol |
| GTCCCTGAAAAGGGAC ((((((....)))))) | 67.7 °C | -34.6 kcal/mol |
| GTGTGCGAAAGCACCCAC ((((((....)))..))) | 39.3 °C | -8.11 kcal/mol |
| GTGGGGGGAAACTCCCGC (.(((.(....).))).) | 48.8 °C | -21.4 kcal/mol |
| GCGAAGGAAACTTCGC ((((((....)))))) | 63.7 °C | -34.8 kcal/mol |
| GATCCTTAGGAGGATC ((((((....)))))) | 51 °C | -39.2 kcal/mol |
| GCTACGCGAAAGCGGCGC ((..(((....)))..)) | 60.5 °C | -19.6 kcal/mol |
| GTGTTCGAAAGAAACCAC ((((((....)))..))) | 27.4 °C | -10.4 kcal/mol |
| GCTTACGAAAGTAGTAGC ((((((....)))..))) | 34.8 °C | -27.9 kcal/mol |
| GATCACAGTGTGATC ((((((...)))))) | 56.6 °C | -39.9 kcal/mol |

| Sequence | Tm [1] | folding enthalpy [2] |
| --- | --- | --- |
| GGCTAGGGAAACCTAGTC (.(((((....))))).) | 48.8 °C | -41.7 kcal/mol |
| GAAGGCACGAAAGTGTTC (((..(((....)))))) | 24.6 °C | -9.46 kcal/mol |
| GCAGTGCGAAAGCAACGC ((..(((....)))..)) | 58.7 °C | -15.1 kcal/mol |
| GTCATCGAAAGATCAGAC ((((((....)))..))) | 26.5 °C | -16.7 kcal/mol |
| GGGTGCGAAAGCATACCC ((((((....)))..))) | 53.5 °C | -19.8 kcal/mol |
| GTATAGGAAACTATAC ((((((....)))))) | 41.5 °C | -25.8 kcal/mol |
| GGCGGCGAAAGCCACGCC ((((((....)))..))) | 63.6 °C | -17.1 kcal/mol |
| GCGACCTCGAAAGAGCGC (((..(((....)))))) | 49.1 °C | -31.1 kcal/mol |
| GATCCGATACGGATC ((((((...)))))) | 59.6 °C | -32.7 kcal/mol |
| GTACAGTCGAAAGACTAC (((..(((....)))))) | 29.7 °C | -10.2 kcal/mol |
| GCCCGGCGAAAGCATGGC (((..((....))..))) | 56 °C | -19 kcal/mol |
| GCGTCCACACGC ((((....)))) | 52.4 °C | -27.1 kcal/mol |
| GACCGAGCGAAAGCTGTC (((..(((....)))))) | 36.8 °C | -15.3 kcal/mol |
| GTTAAGACGAAAGTCAAC (((..(((....)))))) | 30.1 °C | -11.8 kcal/mol |
| GTTGACGAAAGTCCAAAC ((((((....)))..))) | 24.3 °C | -9.18 kcal/mol |
| GGTCTCCGAAAGGACACC (((.(((....))).))) | 42.1 °C | -24.5 kcal/mol |
| GTGGGGGGAAACCTCCGC (.((.((....)).)).) | 45.4 °C | -25.4 kcal/mol |
| GCCCTCGGAAACAAGGGC (((((.(....).))))) | 49.6 °C | -35.8 kcal/mol |
| GAAATCCGAAAGGAATTC (((.(((....))).))) | 40.9 °C | -28.1 kcal/mol |
